This is an account of results in ChEMBL document CHEMBL1145938, “Synthesis and structure-activity relationship of aminobenzophenones. A novel class of p38 MAP kinase inhibitors with high antiinflammatory activity” (J Med Chem, 2003).

The subject of assay [1] is Mus musculus. Briefly: Inhibition of ear weight induced by 12-O-tetradecanoylphorbol-13-acetate (TPA) in murine chronic irritative contact dermatitis model at 0.001 mg/ear (in vivo). Format: functional. Put shortly:
(§1)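 Murine TPA-induced chronic irritative ear dermatitis, with compound given topically per ear. Ear swelling and ear weight were determined 5 h after the last application. Values are mean % inhibition ± SEM of three to five experiments.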

Assay [2] deals with T1, Myeloperoxidase (Mus musculus) (UniProt P11247).
T1 sequence (whole entry): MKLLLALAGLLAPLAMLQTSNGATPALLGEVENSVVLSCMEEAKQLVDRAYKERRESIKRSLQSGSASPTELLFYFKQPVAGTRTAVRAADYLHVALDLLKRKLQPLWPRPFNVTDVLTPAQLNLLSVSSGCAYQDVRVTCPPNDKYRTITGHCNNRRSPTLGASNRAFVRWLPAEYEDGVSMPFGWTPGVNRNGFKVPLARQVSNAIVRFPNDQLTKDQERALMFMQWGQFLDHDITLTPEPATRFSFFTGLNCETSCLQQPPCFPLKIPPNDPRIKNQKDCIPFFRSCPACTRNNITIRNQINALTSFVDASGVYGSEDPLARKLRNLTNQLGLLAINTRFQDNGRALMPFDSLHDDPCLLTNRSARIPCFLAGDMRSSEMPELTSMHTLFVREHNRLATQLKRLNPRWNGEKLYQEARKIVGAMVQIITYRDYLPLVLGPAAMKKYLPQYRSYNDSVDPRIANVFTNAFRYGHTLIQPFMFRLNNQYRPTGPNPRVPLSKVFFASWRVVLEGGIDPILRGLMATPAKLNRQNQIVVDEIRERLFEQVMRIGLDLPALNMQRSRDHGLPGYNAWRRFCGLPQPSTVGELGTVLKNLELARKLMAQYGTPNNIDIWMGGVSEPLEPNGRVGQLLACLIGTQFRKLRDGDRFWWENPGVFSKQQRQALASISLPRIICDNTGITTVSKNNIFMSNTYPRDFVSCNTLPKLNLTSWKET
Kind of assay: Inhibition of myeloperoxidase (MPO) activity induced by TPA in murine chronic irritative contact dermatitis model at 0.001 mg/ear (in vivo). Format: organism-based.

For assay [3], the system named is Mus musculus. Briefly: Inhibition of ear swelling induced by 12-O-tetradecanoylphorbol-13-acetate (TPA) in murine chronic irritative contact dermatitis model at 0.001 mg/ear (in vivo). Format: functional. Put shortly: as §1

Broadly, the Inhibition is how much of the control response was suppressed. The inhibition is the change of the read-out against control, counted positive when it falls. A higher inhibition goes with strong suppression. `CCCCC(=O)O[C@]1(C(=O)CO)[C@@H](C)C[C@H]2[C@@H]3CCC4=CC(=O)C=C[C@]4(C)[C@@]3(F)[C@@H](O)C[C@@]21C` [BETAMETHASONE VALERATE]: the Inhibition in the assay with Mus musculus [1] was determined as 38%; with Mus musculus [3] it was 41%. Also, the inhibition in assay [2] turned out to be 67%.
